Consider five compounds from BindingDB's records for doi:10.1021/jm00053a001 (Merck Sharp and Dohme Research Laboratories, 1993).

Where a SMILES comes first, the peptide text is derived from it.

The target in one test is T1, Substance-K receptor (Rattus norvegicus, UniProt P16610).
T1 sequence (P16610 whole entry): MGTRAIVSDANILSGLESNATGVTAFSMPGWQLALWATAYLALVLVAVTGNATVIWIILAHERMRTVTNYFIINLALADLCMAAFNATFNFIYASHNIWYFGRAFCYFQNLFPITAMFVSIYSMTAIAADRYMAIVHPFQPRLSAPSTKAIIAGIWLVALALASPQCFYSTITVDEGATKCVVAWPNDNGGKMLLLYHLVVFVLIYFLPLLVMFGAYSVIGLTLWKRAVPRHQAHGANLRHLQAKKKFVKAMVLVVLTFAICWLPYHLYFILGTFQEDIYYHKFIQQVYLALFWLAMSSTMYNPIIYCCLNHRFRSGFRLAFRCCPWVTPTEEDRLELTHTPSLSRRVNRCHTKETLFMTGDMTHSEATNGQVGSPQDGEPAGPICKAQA
Nature of the test: Inhibition of eledoisin binding to NK-2 receptor in rat vas deferens. The method in brief:
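Vas deferens from Sprague-Dawley rats (200–300 g), electrically stimulated contractions with supramaximal rectangular bipolar pulses. Eledoisin log dose-response curves; antagonism taken from rightward shift. pA2 by Schild regression over three or more antagonist concentrations, or apparent pA2 from one antagonist concentration via the standard Schild equation assuming unit slope.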

Another test has as its target T2, Neuromedin-K receptor (Rattus norvegicus, UniProt P16177).
T2 sequence (P16177 whole entry): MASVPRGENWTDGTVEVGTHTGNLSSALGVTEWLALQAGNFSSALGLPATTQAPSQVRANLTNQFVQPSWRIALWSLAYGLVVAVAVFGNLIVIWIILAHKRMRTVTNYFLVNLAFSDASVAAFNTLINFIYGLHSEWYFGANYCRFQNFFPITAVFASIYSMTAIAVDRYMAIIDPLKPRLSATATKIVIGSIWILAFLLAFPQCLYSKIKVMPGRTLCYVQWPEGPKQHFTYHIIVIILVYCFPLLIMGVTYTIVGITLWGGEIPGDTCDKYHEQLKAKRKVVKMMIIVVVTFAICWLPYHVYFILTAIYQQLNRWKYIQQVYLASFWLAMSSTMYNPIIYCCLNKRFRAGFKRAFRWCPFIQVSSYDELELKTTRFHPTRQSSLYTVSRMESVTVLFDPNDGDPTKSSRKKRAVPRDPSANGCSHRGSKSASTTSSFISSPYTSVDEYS
Put plainly: Tested for antagonist activity toward NK-3 receptor in rat portal vein against the agonist eledoisin (mean +/-, n=4). The method in brief:
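Rat portal vein longitudinal strips; frequency and amplitude of myogenic contractions recorded. Antagonist activity derived from rightward shift of eledoisin log dose-response curves. pA2 by Schild regression, least squares, three or more antagonist concentrations, or apparent pA2 at a single antagonist concentration assuming unit slope (mean of three or four observations).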

For another test, the target named is Substance-P receptor (Cavia porcellus, UniProt P30547). Put plainly: Tested for antagonist activity toward NK-1 receptor in guinea pig ileum against the agonist eledoisin (mean +/-, n=4). The method in brief: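 Guinea pig (male Dunkin-Hartley, 300–400 g) small-intestine longitudinal muscle, isometric contraction in Krebs-Henseleit at 37 °C with atropine, mepyramine, methysergide (each 5 μM) and indomethacin (1 μM). Antagonism measured as rightward shift of log dose-response curves to eledoisin. pA2 from Schild regression (least squares, three or more antagonist concentrations, three or more observations each), or apparent pA2 at a single concentration assuming unit slope (mean of 3–4 observations).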
Sequence of Substance-P receptor (P30547 whole entry): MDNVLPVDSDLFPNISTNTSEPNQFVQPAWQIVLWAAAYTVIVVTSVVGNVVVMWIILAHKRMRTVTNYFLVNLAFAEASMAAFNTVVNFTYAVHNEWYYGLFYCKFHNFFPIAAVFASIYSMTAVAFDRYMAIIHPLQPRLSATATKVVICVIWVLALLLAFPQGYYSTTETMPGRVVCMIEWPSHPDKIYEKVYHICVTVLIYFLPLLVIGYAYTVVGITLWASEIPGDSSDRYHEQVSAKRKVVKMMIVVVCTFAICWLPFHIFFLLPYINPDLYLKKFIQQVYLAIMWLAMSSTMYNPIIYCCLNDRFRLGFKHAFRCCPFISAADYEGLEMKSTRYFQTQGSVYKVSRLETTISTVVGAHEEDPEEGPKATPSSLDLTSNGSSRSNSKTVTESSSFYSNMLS

The compound `CSCC[C@H]1NC(=O)[C@H](CC(C)C)NC(=O)[C@@H]2CCCN2C(=O)[C@H](Cc2ccccc2)NC(=O)[C@@H](Cc2c[nH]c3ccccc23)NC(=O)[C@H](CCC(N)=O)NC1=O` came in with a Kd at Substance-K receptor of 15.8 µM.
In the case of `CSCC[C@@H]1NC(=O)[C@H](CC(C)C)NC(=O)CNC(=O)[C@H](Cc2ccccc2)NC(=O)[C@H](Cc2c[nH]c3ccccc23)NC(=O)[C@H](CCC(N)=O)NC1=O` (cyclo(FGLMQW)), the Kd was determined as 7.94 µM on Neuromedin-K receptor, 0.00794 µM at Substance-K receptor and 2000 nM on Substance-P receptor.
With `CSCC[C@H]1NC(=O)[C@H](CC(C)C)NC(=O)[C@H]2CCCN2C(=O)[C@H](Cc2ccccc2)NC(=O)[C@@H](Cc2c[nH]c3ccccc23)NC(=O)[C@H](CCC(N)=O)NC1=O`, binding at Substance-K receptor was characterised by a dissociation constant (Kd) of 20 µM.
Consider `CSCC[C@@H]1NC(=O)[C@H](CC(C)C)NC(=O)[C@H](Cc2ccccc2)NC(=O)[C@H](Cc2c[nH]c3ccccc23)NC(=O)[C@H](CCC(N)=O)NC1=O` (cyclo(FLMQW)), for which the Kd at Substance-K receptor turned out to be 0.631 µM.
At Substance-K receptor, `CSCC[C@H]1NC(=O)[C@H](CC(C)C)N2C=CC(NC(=O)[C@H](Cc3ccccc3)NC(=O)[C@@H](Cc3ccccc3)NC(=O)C(CCC(N)=O)NC1=O)C2=O` (some centres not stated) gave a Kd of 15.8 µM.

As usually defined, the Kd is a measure of binding affinity in units of concentration. Lower therefore signals higher affinity.
